Measurements taken from paper PMC3053052 (Neuropeptides, 2010).
Each block holds one compound with its values, some of them ahead of it.

Columns and labels:
STAR and TSPO = conditions: systemic alcohol administration; ref Herman et al., 2006; cited from earlier work
[1] = target: T1, vascular NPY receptors (mainly Y1 subtype), rat testis (Rattus norvegicus, UniProt P21555); assay: Competition binding; conditions: 25 nM cold PYY; ^125I-PYY 10,000 cpm/100 μl (22.5 pM); rat testis sections
T1 sequence (P21555 1-382): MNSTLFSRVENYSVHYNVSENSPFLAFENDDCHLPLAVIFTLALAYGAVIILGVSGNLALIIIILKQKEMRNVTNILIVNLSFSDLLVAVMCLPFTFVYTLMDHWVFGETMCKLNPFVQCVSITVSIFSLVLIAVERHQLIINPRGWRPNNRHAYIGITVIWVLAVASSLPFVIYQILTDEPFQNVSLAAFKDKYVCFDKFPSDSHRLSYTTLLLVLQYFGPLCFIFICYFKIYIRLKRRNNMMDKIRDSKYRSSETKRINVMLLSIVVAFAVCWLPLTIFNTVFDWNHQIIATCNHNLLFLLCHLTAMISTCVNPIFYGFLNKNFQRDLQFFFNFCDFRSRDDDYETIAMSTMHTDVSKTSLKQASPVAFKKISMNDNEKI

[2] = tested on: NPY receptors in seminiferous tubules; assay: In vitro NPY receptor autoradiography, ^125I-PYY binding to seminiferous tubules; design: species or system rat; conditions: surrounding seminiferous tubules; 22.5 pM ^125I-PYY, 2,000 Ci/mmol
How it was run: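 Serial sections of rat testis incubated with 125I-PYY (10,000 cpm/100 μl, 2,000 Ci/mmol, 22.5 pM). Competition run with subtype-selective ligands, including a Y5-selective PP analogue. Rat brain served as positive control. Slides were exposed to film, and signals were matched to adjacent sections stained with H&E, anti-Factor VIII (vessels) or anti-STAR (Leydig cells). Densities were quantified by computer-assisted imaging.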

plasma LH = conditions: ref Pierroz et al., 1999; cited from earlier work
T response to hCG = assay: Plasma testosterone response to hCG after intratesticular; assay type: in vivo, rat
How it was run: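 Jugular-cannulated adult male rats, freely moving. Test peptide 5 μg/kg itt or vehicle under isoflurane, 1 h before hCG 1 IU/kg iv. One series pretreated with GnRH antagonist […] iv 2 h before hCG. Blood drawn before and 15, 30, 60, 90 min after hCG. Plasma T measured by commercial kit (sensitivity 0.2 ng/mL), cumulative T summed. N = 5–7; mean ± SEM; ANOVA/repeated measures.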

[3] = tested on: steroidogenic acute regulatory (STAR) protein; assay: Leydig cell STAR protein level after itt NPY; assay type: in vivo, rat; conditions: Leydig cells, Western blot
How it was run: (§1)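 Decapitation 1 h later. Leydig cells were isolated by collagenase dispersion and Percoll gradient, then lysed in RIPA. 25 μg protein per lane was probed with anti-STAR (1:1,500; 30-kDa form) or anti-TSPO (1:1,000). ECL signal was normalised to β-actin, as % of control.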

explanted GnRH neurons = conditions: ref Klenke et al., 2010; cited from earlier work
[4] = tested on: translocator protein (TSPO); assay: Leydig cell TSPO level after itt NPY; assay type: in vivo, rat; conditions: Leydig cells, Western blot
How it was run: as §1

testes = conditions: ref Collin et al., 1998; cited from earlier work

Compound: CCO [alcohol]
STAR and TSPO concentrations (STAR and TSPO): significantly decreased STAR and TSPO concentrations

displacement of ^125I-PYY binding to testicular blood vessels at 25 nM [1]: Complete displacement
Compound: PYY: cold PYY used to assess non-specific binding

Compound: ^125I-PYY: ^125I-PYY (2,000 Ci/mmol; Anawa, Wangen, Switzerland)
^125I-PYY binding (in words) [2]: no binding to surrounding seminiferous tubules

Compound: neuropeptide Y [NPY]
plasma LH levels (plasma LH): lower plasma LH levels
T response to hCG (T response to hCG; NPY 5 μg/kg itt 1 h before hCG 1.0 U/kg iv, at all times studied (15, 30, 60, 90 min), P<0.01 vs vehicle, N = 5-7/point (Fig. 1)): markedly (P<0.01) blunted the T response to hCG at all times studied
basal plasma T levels (T response to hCG; NPY 5 μg/kg itt, 1 h, vs vehicle, P<0.01, N = 5-7/point (Fig. 1)): significantly (P<0.01) decreased basal plasma T levels
cumulative plasma T after hCG (T response to hCG; vehicle pre-treatment, NPY 5 μg/kg itt, hCG 1 U/kg iv, cumulative T 15, 30, 60 and 90 min after hCG, mean ± SEM, N = 5-7, P<0.01 vs itt vehicle (22.20 ± 3.25)): 10.60 ± 0.98R ^a ng T/ ml
changes in STAR levels (in words) [3]: inconsistent and did not reach statistical significance
neuronal activity of explanted GnRH neurons (explanted GnRH neurons): inhibits the neuronal activity of explanted GnRH neurons
changes in TSPO levels (in words) [4]: inconsistent and did not reach statistical significance
vasoconstriction in the testes (testes): reported to cause vasoconstriction in the testes
